Data on one compound can be found in ChEMBL document CHEMBL5346889, “Discovery of 4-oxo-N-phenyl-1,4-dihydroquinoline-3-carboxamide derivatives as novel anti-inflammatory agents for the treatment of acute lung injury and sepsis” (Eur J Med Chem, 2023).

Series [1] in a line: Half life in rat at 10 mg/kg, po. Format: ADME, organism-based. The following applies: in vivo. In outline: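 Rats dosed intravenously at 1 mg/kg or orally at 10 mg/kg; plasma pharmacokinetic parameters AUC(0-t), Tmax, T1/2, Cmax and oral bioavailability F derived from the two routes.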
Series [2] deals with J774.A1. Put plainly: Cytotoxicity against mouse J774.A1 cells assessed as reduction in cell viability at 10 uM incubated for 24 hrs by MTT assay. Format: functional, cell-based. In outline:
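J774A.1 macrophages exposed to 10 μM for 24 h; MTT at 5 mg/mL added for 4 h; absorbance read at 490 nm; viability expressed as percent of DMSO control.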
On the technique in general: Formazan colour is commonly taken as a measure of viable cells.

For series [3], the system named is LX-2. Put plainly: Antiinflammatory activity in LPS-induced human LX2 cells assessed as inhibition of LPS-induced TNF-alpha release preincubated for 30 mins followed by LPS stimulation for 24 hrs by ELISA method. It counts as functional, cell-based. In outline: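 THP-1 or LX-2 cells in DMEM with 10% FBS, 37 °C, 5% CO2. Pretreated 30 min at 10, 5, 2.5 or 1.25 μM, then LPS 0.5 μg/mL for 24 h. IL-6 and TNF-α in medium measured by ELISA, normalized to lysate total protein; mean ± SEM of 3 independent experiments.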

Series [4] deals with J774.A1. The series can be described thus: Antiinflammatory activity in LPS-induced mouse J774.A1 cells assessed as inhibition of LPS-induced IL-1 beta transcription preincubated for 0.5 hrs followed by LPS stimulation for 6 hrs by RT-qPCR method. It counts as functional, cell-based. Conditions: dose 5-10 µM, time 6.5 hrs. In outline:
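J774A.1 or THP-1 cells pretreated 0.5 h at 10 or 5 μM, then LPS 0.5 μg/mL for 6 h. TRIzol RNA; IL-6, TNF-α and IL-1β transcripts by RT-qPCR, normalized to β-actin and control; 3 independent experiments, mean ± SEM.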

Series [5] deals with Mus musculus. The series can be described thus: Antiinflammatory activity in LPS-induced C57/BL6 mouse acute lung injury model assessed as decrease in IL-6 level in serum at 20 mg/kg via oral gavage preincubated for 30 mins followed by LPS stimulation for 6 hrs by ELISA. The following applies: time 6.5 hrs. (In general: ELISA stands for enzyme-linked immunosorbent assay.)

One may read the half-life as the time in which the quantity being followed falls by half. A higher half-life goes with slow loss. By IC50 is commonly meant the concentration needed to halve the response being measured.

Structures are written as SMILES. Active and inactive are the calls of the source. The calls are words filed in the database; no cut-off is given here.

`COc1cc2nccc(Oc3ccc(NC(=O)c4cn(-c5ccccc5)c5ccccc5c4=O)cc3)c2cc1OC` gave a half-life in series [1] of 11.8 h. The result in series [2] was inactive. Further, the IC50 in series [3] is 2910 nM. The inhibition result in series [4] was “Dose-Dependent Effect”. In addition, in series [5], the result was Active.
